These results are taken from ChEMBL document CHEMBL1124993, “2-Phenyl-2-(1-hydroxycycloalkyl)ethylamine derivatives: synthesis and antidepressant activity” (J Med Chem, 1990).

Calls of active or inactive are those of the source. The calls are words filed in the database; no cut-off is given here.

The target in assay [1] is Sodium-dependent serotonin transporter (Rattus norvegicus, UniProt P31652). As to the kind of experiment: Inhibition of uptake of [14C]-labelled serotonin (5-HT) into rat brain synaptosomes.
Chain of Sodium-dependent serotonin transporter (P31652 whole entry): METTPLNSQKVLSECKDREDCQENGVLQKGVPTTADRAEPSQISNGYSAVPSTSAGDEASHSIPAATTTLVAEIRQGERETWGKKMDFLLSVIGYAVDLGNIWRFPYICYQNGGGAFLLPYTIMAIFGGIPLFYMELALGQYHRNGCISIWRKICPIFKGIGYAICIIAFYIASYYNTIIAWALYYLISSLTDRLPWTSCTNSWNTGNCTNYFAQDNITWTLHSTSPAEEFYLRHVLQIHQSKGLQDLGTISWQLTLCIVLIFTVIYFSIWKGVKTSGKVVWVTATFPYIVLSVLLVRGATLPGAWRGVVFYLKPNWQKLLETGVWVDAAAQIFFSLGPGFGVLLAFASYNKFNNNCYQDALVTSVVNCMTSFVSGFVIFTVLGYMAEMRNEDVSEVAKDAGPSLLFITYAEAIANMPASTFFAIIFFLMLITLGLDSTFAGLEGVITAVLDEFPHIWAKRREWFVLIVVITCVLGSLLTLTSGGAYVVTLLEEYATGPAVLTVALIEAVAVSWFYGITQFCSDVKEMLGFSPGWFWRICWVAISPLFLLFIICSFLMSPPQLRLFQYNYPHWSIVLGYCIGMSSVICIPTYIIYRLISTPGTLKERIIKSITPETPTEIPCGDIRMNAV
The target of assay [2] is Norepinephrine transporter (Rattus norvegicus, UniProt Q9WTR4). As to the kind of experiment: Inhibition of uptake of tritiated norepinephrine (NE) into rat brain synaptosomes. Type of assay: functional, subcellular.
Chain of Norepinephrine transporter (Q9WTR4 whole entry): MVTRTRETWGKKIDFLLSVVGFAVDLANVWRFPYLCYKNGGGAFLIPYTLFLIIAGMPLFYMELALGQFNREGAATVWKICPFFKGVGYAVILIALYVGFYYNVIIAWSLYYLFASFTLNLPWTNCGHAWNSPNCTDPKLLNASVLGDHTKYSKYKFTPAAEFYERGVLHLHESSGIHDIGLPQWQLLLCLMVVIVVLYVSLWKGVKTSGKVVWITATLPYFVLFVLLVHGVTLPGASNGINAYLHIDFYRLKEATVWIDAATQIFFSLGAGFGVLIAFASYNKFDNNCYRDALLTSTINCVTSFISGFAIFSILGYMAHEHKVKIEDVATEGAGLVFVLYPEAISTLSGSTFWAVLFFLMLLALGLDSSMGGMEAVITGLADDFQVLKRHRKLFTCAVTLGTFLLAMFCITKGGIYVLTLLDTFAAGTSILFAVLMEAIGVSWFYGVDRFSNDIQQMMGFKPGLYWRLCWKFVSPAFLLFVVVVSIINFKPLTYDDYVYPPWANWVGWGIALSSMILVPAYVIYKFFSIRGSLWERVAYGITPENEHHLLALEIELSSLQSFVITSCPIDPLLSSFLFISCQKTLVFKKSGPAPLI
In assay [3] the test system is Rattus norvegicus. Description: (§1) In vivo noradrenergic responsiveness in the rat pineal gland at 10 mg/kg (ip) (chronic treatment). Format: functional. An outline of the steps: (§2)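 Male Sprague–Dawley rats kept in continuous light, dosed ip twice daily for 5 days (nine injections). 1 h after last dose, isoproterenol 2 μmol/kg in 0.1% ascorbic acid (controls: vehicle); pineal removed 2.5 min later, perchloric acid extract assayed for cAMP by 125I radioimmunoassay. Expressed as % change from control isoproterenol-stimulated pmol cAMP/pineal.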

A further assay deals with Mus musculus. Description: In vivo antagonism of reserpine-induced hypothermia in the mice. Type of assay: functional. As to conditions: for minimal effective dose: Mus musculus, read-out: MED. An outline of the steps: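 Male mice pretreated 18 h earlier with reserpine 5.0 mg/kg sc; compounds in 0.25% Tween 80 in water given ip or po at 1, 3, 10, 30, 100 mg/kg. Rectal temperature read at 1, 2, 3 h post-dose; MED for reversing hypothermia from two-way ANOVA with Dunnett's comparison to control.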

Assay [4] relates to Rattus norvegicus. Description: In vivo noradrenergic responsiveness in the rat pineal gland at 10 mg/kg (ip) (single treatment). Type of assay: functional. The procedure, abridged: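 Male Sprague–Dawley rats kept in continuous light, given saline twice daily for 5 days, then a single 10 or 30 mg/kg ip dose on day 5. 1 h later, isoproterenol 2 μmol/kg in 0.1% ascorbic acid (or vehicle). Pineal removed 2.5 min after, perchloric acid extract, cAMP by radioimmunoassay; % change versus isoproterenol-stimulated controls.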

In assay [5] the test system is Rattus norvegicus. As to the kind of experiment: (§3) In vivo antagonism of histamine-induced ACTH release in the rat at 10 mg/kg (ip). Type of assay: functional. The procedure, abridged:
(§4)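 Male Sprague–Dawley rats (200–300 g) given compound in saline ip 1 h before saline or histamine (5 mg/kg ip); decapitated 10 min later, trunk blood serum assayed for ACTH by radioimmunoassay (pg/mL). Two-way ANOVA with Dunnett's and Student–Neuman–Keuls tests; value is % decrease of histamine-stimulated ACTH.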

Assay [6] has as its system Rattus norvegicus. Description: In vivo noradrenergic responsiveness in the rat pineal gland at 10 mg/kg (ip) (single treatment); No significant effect. Further details: dose 10 mg/kg. Format: functional, organism-based.
The test system of assay [7] is Rattus norvegicus. Described as §3. Format: functional. The procedure, abridged:
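Male Sprague–Dawley rats (200–300 g), 10 mg/kg in saline ip, 1 h before saline or histamine (5 mg/kg ip). Decapitated 10 min later; trunk-blood serum frozen at -60 °C, ACTH measured by radioimmunoassay (pg/mL). Two-way ANOVA with Dunnett's and Student–Neuman–Keuls tests; expressed as % decrease.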
The source holds these as a separate data set.

Assay [8] has as its system Rattus norvegicus. Description: In vivo noradrenergic responsiveness in the rat pineal gland at 10 mg/kg (ip) (chronic treatment); No significant effect. Type of assay: functional, organism-based. More on the design: dose 10 mg/kg. The procedure, abridged: as §2
Assay [9] relates to Rattus norvegicus. Description: In vivo antagonism of histamine-induced ACTH release in the rodents at 10 mg/kg (ip); No significant effect. Type of assay: functional, organism-based. Further details: dose 10 mg/kg. An outline of the steps: as §4
In assay [10] the test system is Rattus norvegicus. Described as §1. Type of assay: functional. An outline of the steps: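 Male Sprague–Dawley rats under continuous light, injected ip twice daily for 5 days (nine injections) with 10 or 30 mg/kg. 1 h after last dose, isoproterenol 2 μmol/kg in 0.1% ascorbic acid (or vehicle). Pineal removed 2.5 min later, perchloric acid extract, cAMP by 125I radioimmunoassay; % change versus isoproterenol-stimulated controls.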
The source holds these as a separate data set.

Assay [11] has as its target T1, Serotonin 2 (5-HT2) receptor (Rattus norvegicus) (UniProt P30994+P08909+P14842).
For assay [12], the target named is T1, Serotonin 2 (5-HT2) receptor (Rattus norvegicus). This is another data set of the same source.
In assay [13] the target is T2, Adrenergic receptor beta (Rattus norvegicus) (UniProt P18090+P10608+P26255).
Assay [14] addresses T2, Adrenergic receptor beta (Rattus norvegicus). This is another data set of the same source.

T1 sequence (P08909 whole entry, looked up): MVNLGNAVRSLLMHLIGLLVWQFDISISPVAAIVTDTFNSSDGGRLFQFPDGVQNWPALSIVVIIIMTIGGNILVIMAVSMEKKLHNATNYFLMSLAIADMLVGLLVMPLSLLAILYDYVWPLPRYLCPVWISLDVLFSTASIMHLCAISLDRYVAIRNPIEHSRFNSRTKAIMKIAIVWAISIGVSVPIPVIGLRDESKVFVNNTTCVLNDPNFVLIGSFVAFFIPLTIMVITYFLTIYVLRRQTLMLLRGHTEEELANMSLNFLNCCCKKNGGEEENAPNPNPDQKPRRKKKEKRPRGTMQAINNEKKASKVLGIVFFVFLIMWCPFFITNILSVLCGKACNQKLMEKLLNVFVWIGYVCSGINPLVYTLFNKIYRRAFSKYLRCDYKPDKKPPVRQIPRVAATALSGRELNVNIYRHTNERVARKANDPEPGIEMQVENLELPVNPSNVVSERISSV
T1 sequence (P14842 whole entry, looked up): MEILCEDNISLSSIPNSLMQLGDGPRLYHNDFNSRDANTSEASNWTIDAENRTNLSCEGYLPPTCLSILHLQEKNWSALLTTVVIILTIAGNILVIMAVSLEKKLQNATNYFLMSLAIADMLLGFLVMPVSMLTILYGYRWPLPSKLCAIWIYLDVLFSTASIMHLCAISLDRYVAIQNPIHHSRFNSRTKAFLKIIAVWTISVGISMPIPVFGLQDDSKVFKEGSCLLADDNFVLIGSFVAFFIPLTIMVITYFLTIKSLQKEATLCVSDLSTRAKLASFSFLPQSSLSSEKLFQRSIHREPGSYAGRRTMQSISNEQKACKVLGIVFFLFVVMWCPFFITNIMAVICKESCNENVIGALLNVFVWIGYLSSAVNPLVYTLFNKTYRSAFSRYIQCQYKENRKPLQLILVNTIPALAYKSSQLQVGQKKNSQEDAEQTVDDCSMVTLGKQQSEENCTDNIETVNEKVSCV
T1 sequence (P30994 whole entry, looked up): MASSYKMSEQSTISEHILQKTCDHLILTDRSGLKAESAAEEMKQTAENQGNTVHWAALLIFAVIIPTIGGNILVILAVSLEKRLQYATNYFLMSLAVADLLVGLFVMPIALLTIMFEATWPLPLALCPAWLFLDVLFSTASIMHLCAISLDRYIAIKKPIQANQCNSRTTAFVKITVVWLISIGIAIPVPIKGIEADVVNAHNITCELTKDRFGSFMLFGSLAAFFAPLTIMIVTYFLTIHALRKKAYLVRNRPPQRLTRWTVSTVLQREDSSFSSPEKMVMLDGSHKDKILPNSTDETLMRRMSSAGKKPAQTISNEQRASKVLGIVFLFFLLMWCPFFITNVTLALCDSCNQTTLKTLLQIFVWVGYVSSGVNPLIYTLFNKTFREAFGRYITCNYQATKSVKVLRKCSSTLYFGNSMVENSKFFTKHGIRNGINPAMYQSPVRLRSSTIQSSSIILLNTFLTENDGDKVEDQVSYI

Regarding `COc1cccc(C(CN(C)C)C2(O)CCCC2)c1` (centres undefined), the half-maximal inhibitory concentration (IC50) in [1] was 680 nM; in assay [2], above 10000 nM.
As for `CN(C)CC(c1ccc(Cl)c(Cl)c1)C1(O)CCCCC1` (centres undefined), the results for the Change in the assay on Rattus norvegicus [3] and in the assay on Rattus norvegicus [4] were -74% and -51%, respectively. In the assay with Mus musculus, the minimal effective dose stood at 3 mg/kg. Half-maximal inhibition in [2] (IC50) required 70 nM. Besides, in the assay on Rattus norvegicus [5], the Decrease is 55%.
With `CNCCCN1c2ccccc2CCc2ccccc21` [DESIPRAMINE], in the assay with Rattus norvegicus [3], the Change is on record as -81%. For the same compound, the minimal effective dose with Mus musculus was found to be 0.4 mg/kg. Further, in the assay on Rattus norvegicus [6], the Change entry was “inactive”. The same compound came in with a Decrease in the assay with Rattus norvegicus [5] of 52%.
For `CNCC(c1ccc(OC)cc1)C1(O)CCCCC1` (centres undefined) [N-DESMETHYLVENLAFAXINE CHLORIDE], the IC50 was 1600 nM in [1] and 4700 nM in [2].
In assay [2], `CN(C)CC(c1ccc(O)cc1)C1(O)CCCCC1` (centres undefined) [DESVENLAFAXINE] came in with an IC50 of 1160 nM.
Take `COc1ccc(C(CN(C)C)C2(O)CCCCCC2)cc1` (centres undefined): the IC50 in assay [1] was found to be 240 nM; in [2], 2070 nM.
`COc1ccc(C(CN(C)C)C2(O)CCCCC2)cc1` (single isomer, unassigned; (+)) [VENLAFAXINE] showed an MED with Mus musculus of 30 mg/kg. In the assay with Rattus norvegicus [7] (10 mg/kg), the Decrease turned out to be 54%.
In the case of `CN(C)CC(c1ccc(C(F)(F)F)cc1)C1(O)CCCCC1` (centres undefined), the IC50 in assay [1] turned out to be 400 nM; in assay [2], 2800 nM.
For `CN(C)CC(c1ccc(Cl)cc1)C1(O)CCCCC1` (centres undefined), in that order: 180 nM and 300 nM.
The matching figures for `Cc1ccc(C(CN(C)C)C2(O)CCCCC2)cc1` (centres undefined): 1540 nM and 530 nM.
The matching figures for `CN(C)CC(c1ccc(C(F)(F)F)cc1)C1(O)CCCCCC1` (centres undefined): 500 nM and 2400 nM.
As for `COc1ccc(C(CN(C)C)C2(O)CCCCC2)cc1Br` (centres undefined), the IC50 in assay [1] worked out at 200 nM; in assay [2] it was 140 nM. Further, the Change was -82% in the assay on Rattus norvegicus [3] and -65% in the assay on Rattus norvegicus [4]. Besides, the minimal effective dose in the assay with Mus musculus stood at 1 mg/kg. In the assay with Rattus norvegicus [5], this compound had a Decrease of 34%.
For `COc1ccc(C(CN(C)C)C2(O)CCCC2)cc1` (centres undefined), the IC50 in [1] turned out to be 400 nM; in assay [2] it was 5800 nM.
For `COc1ccc(C(CN(C)C)C2(O)CCCCC2)cc1` (single isomer, unassigned; (+)), the Change entry in the assay with Rattus norvegicus [8] and in the assay on Rattus norvegicus [6] was “inactive” in each case.
With `CN(C)CC(c1cccc(Cl)c1)C1(O)CCCCC1` (centres undefined), in the assay on Mus musculus, the minimal effective dose amounted to 1 mg/kg. Moreover, the Change result with Rattus norvegicus [9], in the assay with Rattus norvegicus [8] and in the assay on Rattus norvegicus [6] was “inactive” throughout.
As to `CN(C)CC(c1cccc(C(F)(F)F)c1)C1(O)CCCCC1` (centres undefined), the IC50 in assay [1] is 1440 nM; in assay [2], 360 nM.
Regarding `COc1ccc(C(CN(C)C)C2(O)CCCCC2)cc1` (single isomer, unassigned; (-)) [VENLAFAXINE], the Change in the assay with Rattus norvegicus [10] was -51%; in the assay on Rattus norvegicus [4], -53%. In addition, the MED in the assay with Mus musculus was found to be 3 mg/kg. The compound also returned a Decrease in the assay with Rattus norvegicus [7] (10 mg/kg) of 37%.
For `COc1ccc(C(CN(C)C)C2(O)CCCCC2)cc1` (stereo in doubt; 4), the Binding activity worked out at 77.8 fM/mg in assay [11], 251 fM/mg in [12], 35 fM/mg in assay [13] and 61.8 fM/mg in [14].
As for `CN(C)CC(c1ccc(C(F)(F)F)cc1)C1(O)CCCC1` (centres undefined), the concentration for half-maximal inhibition (IC50) is 490 nM in assay [1] and 10400 nM in assay [2].
Take `CN(C)CC(c1ccccc1)C1(O)CCCCC1` (centres undefined): 1900 nM corresponded to half-maximal inhibition in assay [2] (IC50).
Turning to `COc1cccc(C(CN(C)C)C2(O)CCCCC2)c1` (centres undefined), the IC50 in [1] is 190 nM; in assay [2] it was 620 nM. Also, the Change with Rattus norvegicus [3] is given as -81%; in the assay with Rattus norvegicus [4] it was -79%. Also, the minimal effective dose in the assay with Mus musculus came to 3 mg/kg. Moreover, the Decrease in the assay with Rattus norvegicus [5] was 52%.
In the case of `CN(C)CC(c1cccc(Br)c1)C1(O)CCCCC1` (centres undefined), the IC50 in [1] was 230 nM; in assay [2], 110 nM. The minimal effective dose in the assay on Mus musculus stood at 1 mg/kg. Moreover, the Decrease in the assay on Rattus norvegicus [7] was 67%. For the same compound, the Change entry in the assay with Rattus norvegicus [8] and in the assay with Rattus norvegicus [6] was “inactive” throughout.
Consider `CN(C)CC(c1ccc(Br)cc1)C1(O)CCC1` (centres undefined), for which the IC50 was found to be 580 nM in assay [1] and 890 nM in [2].
Regarding `CN(C)CC(c1ccc(Br)cc1)C1(O)CCCCC1` (centres undefined), the IC50 in assay [1] was determined as 110 nM; in assay [2] it was 210 nM. The minimal effective dose in the assay on Mus musculus stood at 1 mg/kg. In addition, the Change entry in the assay on Rattus norvegicus [8] and in the assay with Rattus norvegicus [6] was “inactive” throughout. Further, in the assay on Rattus norvegicus [5], the Decrease was determined as 43%.
In the case of `COc1ccc(C(CN(C)C)C2(O)CCCCC2)cc1` (stereo in doubt; 4) [VENLAFAXINE], the Change in the assay with Rattus norvegicus [3] was -43%; with Rattus norvegicus [4], -51%. This compound came in with an MED with Mus musculus of 10 mg/kg. This compound also yielded a Decrease with Rattus norvegicus [5] of 26%.
As for `COc1ccc(C(CN(C)C)C2(O)CCCCC2)cc1OC` (centres undefined), the values for the IC50 in assay [1] and in [2] were 130 nM and 1380 nM, respectively.
